Measurements reported in ChEMBL document CHEMBL3862015, “Synthesis and biological evaluation of furocoumarin derivatives on melanin synthesis in murine B16 cells for the treatment of vitiligo” (2016).
Active and inactive are the calls of the source. The calls are words filed in the database; no cut-off is given here.

How the values were obtained:
B16-F10 [1] = experiment: Induction of melanin synthesis in mouse B16F10 cells at 50 uM after 48 hrs by spectrophotometric analysis relative to control; type: functional
Method in brief: (§1)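 B16F10 cells in DMEM with 10% heat-inactivated FBS, penicillin/streptomycin, 37 °C, 5% CO2; 5 × 10^5 cells per well, allowed 24 h, then fresh medium with compound for 48 h. Cells washed in cold PBS, lysed in RIPA on ice 40 min, spun 10,000g 20 min; pellet dissolved in 1 M NaOH, 60 °C 2 h, A405, normalised to protein. Three experiments in duplicate.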

B16-F10 [2] = experiment: Induction of melanin synthesis in mouse B16F10 cells at 50 uM after 48 hrs by spectrophotometric analysis relative to 8-MOP; type: functional; method in brief: as §1

Cc1oc2ccc3c(C)cc(=O)oc3c2c1C
Activity (B16-F10 [1]): Active

Cc1coc2cc3oc(=O)ccc3cc12
Activity (B16-F10 [1]): Active

O=Cc1cc(=O)oc2cc3oc4ccccc4c3cc12
Activity (B16-F10 [1]): Active

O=c1ccc2ccc3occc3c2o1
Activity (B16-F10 [1]): Active

Cc1oc2cc3oc(=O)ccc3cc2c1C
Activity (B16-F10 [1]): Active

Cc1cc(=O)oc2c1ccc1occ(C)c12
Activity (B16-F10 [1]): Active

Cc1oc2cc3oc(=O)cc(C)c3cc2c1C
Activity (B16-F10 [1]): Active

Cc1ccc(C(=O)OCc2cc(=O)oc3cc4oc5ccccc5c4cc23)cc1
Activity (B16-F10 [1]): 313.1% | fold change (FC) (B16-F10 [2]): 3

O=c1ccc2cc3c(-c4ccccc4)coc3cc2o1
Activity (B16-F10 [1]): Active

Cc1cc(=O)oc2cc3oc4c(c3cc12)CCCC4
Activity (B16-F10 [1]): Active

COc1c2occc2cc2ccc(=O)oc12 [METHOXSALEN]
Activity (B16-F10 [1]): 114.5%

O=c1ccc2ccc3oc4c(c3c2o1)CCCC4
Activity (B16-F10 [1]): Active

Cc1coc2ccc3ccc(=O)oc3c12
Activity (B16-F10 [1]): Active

Cc1coc2cc3oc(=O)cc(C)c3cc12
Activity (B16-F10 [1]): Active

O=c1ccc2cc3c4c(oc3cc2o1)CCCC4
Activity (B16-F10 [1]): Active

Cc1ccccc1/N=C/c1cc(=O)oc2cc3oc4ccccc4c3cc12
Activity (B16-F10 [1]): 350.5% | fold change (FC) (B16-F10 [2]): 3

Cc1cc(=O)oc2cc3occ(-c4ccccc4)c3cc12
Activity (B16-F10 [1]): Active

O=c1ccc2cc3ccoc3cc2o1
Activity (B16-F10 [1]): Active

Cc1oc2ccc3ccc(=O)oc3c2c1C
Activity (B16-F10 [1]): Active

Cc1cc(=O)oc2c1ccc1occc12
Activity (B16-F10 [1]): Active

O=c1cc(CO)c2cc3c(cc2o1)oc1ccccc13
Activity (B16-F10 [1]): Active
